pIC50: −log10 of the molar value. Converted amounts (≈) assume the structure as drawn.
What was measured:
[1] = tested on: Klebsiella pneumoniae; experiment: Antibacterial activity against Klebsiella pneumoniae HK11750/08 clinical isolate after 24 hrs by microdilution assay; type: functional; settings: HK11750/08, 24 h
[2] = tested on: K562; experiment: Induction of apoptosis in human K562 cells assessed as caspase 3/7 activity after 24 hrs by caspase-glo luminescent assay; type: cell-based; settings: K562, 24 h
How it was run: (§1)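 Cells were seeded at 500 per well in their growth media and exposed to 12 concentrations from 40 µM to 1 nM, delivered from DMSO, in triplicate. After 24 h, caspase-3/7 activity was read by Caspase-Glo luminescence. Data were normalized and ED50 was fitted by variable-slope nonlinear regression.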

[3] = tested on: HepG2; experiment: Cytotoxicity against human HepG2 cells assessed as reduction in cell viability after 48 hrs by ATPlite-based luminescent assay; settings: HepG2, 48 h
How it was run: (§2)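 Cells were grown […] with 10% FBS, glutamax, NEAA and pen/strep at 37 °C, 5% CO2. Media were DMEM for RPE-1, HepG2 and BJ (BJ plus 10 ng/ml bFGF), F-12K for PC3, and IMDM for K562/HL-60. Cells were seeded at 500 per well and dosed from DMSO at 12 concentrations, 40 µM to 1 nM, in triplicate. After 48 h, intracellular ATP was read by luminescence. ED50 was obtained by variable-slope nonlinear regression.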

[4] = tested on: Klebsiella pneumoniae; experiment: Antibacterial activity against Klebsiella pneumoniae HK11750/08 clinical isolate after 48 hrs by microdilution assay; type: functional; settings: HK11750/08, 48 h
[5] = tested on: Klebsiella pneumoniae; experiment: Antibacterial activity against Klebsiella pneumoniae HK14368/08 clinical isolate after 48 hrs by microdilution assay; type: functional; settings: HK14368/08, 48 h
[6] = tested on: Enterococcus sp.; experiment: Antibacterial activity against Enterococcus sp. HK14365/08 clinical isolate after 48 hrs by microdilution assay; type: functional; settings: HK14365/08, 48 h
[7] = tested on: Staphylococcus epidermidis; experiment: Antibacterial activity against Staphylococcus epidermidis HK6966/08 clinical isolate after 24 hrs by microdilution assay; type: functional; settings: HK6966/08, 24 h
[8] = tested on: PC-3; experiment: Cytotoxicity against human PC3 cells assessed as reduction in cell viability after 48 hrs by ATPlite-based luminescent assay; settings: PC-3, 48 h; how it was run: as §2
[9] = tested on: Staphylococcus aureus; experiment: Antibacterial activity against Staphylococcus aureus ATCC 6538 after 48 hrs by microdilution assay; type: functional; settings: ATCC 6538, 48 h
[10] = tested on: Staphylococcus aureus; experiment: Antibacterial activity against Staphylococcus aureus ATCC 6538 after 24 hrs by microdilution assay; type: functional; settings: ATCC 6538, 24 h
[11] = tested on: TERT-RPE1; experiment: Induction of apoptosis in human RPE1 cells assessed as caspase 3/7 activity after 24 hrs by caspase-glo luminescent assay; type: cell-based; settings: RPE-1, 24 h; how it was run: as §1
[12] = tested on: Klebsiella pneumoniae; experiment: Antibacterial activity against Klebsiella pneumoniae HK14368/08 clinical isolate after 24 hrs by microdilution assay; type: functional; settings: HK14368/08, 24 h
[13] = tested on: K562; experiment: Cytotoxicity against human K562 cells assessed as reduction in cell viability after 48 hrs by ATPlite-based luminescent assay; settings: K562, 48 h; how it was run: as §2
[14] = tested on: HL-60; experiment: Induction of apoptosis in human HL60 cells assessed as caspase 3/7 activity after 24 hrs by caspase-glo luminescent assay; type: cell-based; settings: HL-60, 24 h; how it was run: as §1
[15] = tested on: HepG2; experiment: Induction of apoptosis in human HepG2 cells assessed as caspase 3/7 activity after 24 hrs by caspase-glo luminescent assay; type: cell-based; settings: HepG2, 24 h; how it was run: as §1
[16] = tested on: Escherichia coli; experiment: Antibacterial activity against Escherichia coli ATCC 8739 after 24 hrs by microdilution assay; type: functional; settings: ATCC 8739, 24 h
How it was run: (§3)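 Broth microdilution in Mueller-Hinton medium buffered to pH 7.4 (±0.2), with DMSO as diluent at no more than 2% final. Compounds were tested as 2-fold serial dilutions from 2000 to 0.488 µmol/l. The inoculum was 0.5 McFarland (1.5×10^8 cfu/ml). Plates were held at 37 °C and read visually at 24 and 48 h. MIC was taken as 95% growth inhibition versus control, determined twice in duplicate.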

[17] = tested on: Staphylococcus epidermidis; experiment: Antibacterial activity against Staphylococcus epidermidis HK6966/08 clinical isolate after 48 hrs by microdilution assay; type: functional; settings: HK6966/08, 48 h
[18] = tested on: PC-3; experiment: Induction of apoptosis in human PC3 cells assessed as caspase 3/7 activity after 24 hrs by caspase-glo luminescent assay; type: cell-based; settings: PC-3, 24 h; how it was run: as §1
[19] = tested on: MCF7; experiment: Cytotoxicity against human MCF7 cells assessed as reduction in cell viability after 48 hrs by ATPlite-based luminescent assay; settings: MCF7, 48 h
[20] = tested on: HL-60; experiment: Cytotoxicity against human HL60 cells assessed as reduction in cell viability after 48 hrs by ATPlite-based luminescent assay; settings: HL-60, 48 h; how it was run: as §2
[21] = tested on: Pseudomonas aeruginosa; experiment: Antibacterial activity against Pseudomonas aeruginosa ATCC 9027 after 48 hrs by microdilution assay; type: functional; settings: ATCC 9027, 48 h; how it was run: as §3
[22] = tested on: Pseudomonas aeruginosa; experiment: Antibacterial activity against Pseudomonas aeruginosa ATCC 9027 after 24 hrs by microdilution assay; type: functional; settings: ATCC 9027, 24 h; how it was run: as §3
[23] = tested on: Escherichia coli; experiment: Antibacterial activity against Escherichia coli ATCC 8739 after 48 hrs by microdilution assay; type: functional; settings: ATCC 8739, 48 h; how it was run: as §3
[24] = tested on: Staphylococcus aureus; experiment: Antibacterial activity against methicillin-resistant Staphylococcus aureus HK5996/08 clinical isolate after 24 hrs by microdilution assay; type: functional; settings: HK5996/08, 24 h
[25] = tested on: BJ; experiment: Cytotoxicity against human BJ cells assessed as reduction in cell viability after 48 hrs by ATPlite-based luminescent assay; how it was run: as §2
[26] = tested on: TERT-RPE1; experiment: Cytotoxicity against human RPE1 cells assessed as reduction in cell viability after 48 hrs by ATPlite-based luminescent assay; settings: RPE-1, 48 h; how it was run: as §2
[27] = tested on: Enterococcus sp.; experiment: Antibacterial activity against Enterococcus sp. HK14365/08 clinical isolate after 24 hrs by microdilution assay; type: functional; settings: HK14365/08, 24 h
[28] = tested on: Staphylococcus aureus; experiment: Antibacterial activity against methicillin-resistant Staphylococcus aureus HK5996/08 clinical isolate after 48 hrs by microdilution assay; type: functional; settings: HK5996/08, 48 h

Compound | MIC95 [1] | pIC50 [2] | pIC50 [3] | MIC95 [4] | MIC95 [5] | MIC95 [6] | MIC95 [7] | pIC50 [8] | MIC95 [9] | MIC95 [10] | pIC50 [11] | MIC95 [12] | pIC50 [13] | pIC50 [14] | pIC50 [15] | MIC95 [16] | MIC95 [17] | pIC50 [18] | pIC50 [19] | pIC50 [20] | also measured
COc1ccc(C2=C(c3ccc(OC)c(OC)c3)C(CO)(CO)OC2=O)cc1 | > 500 µM | < 4.40 | < 4.40 | > 500 µM | > 500 µM | > 500 µM | 250 µM (≈ 96.6 µg/mL) | < 4.40 | > 500 µM | > 500 µM | < 4.40 | > 500 µM | < 4.40 | < 4.40 | < 4.40 | > 500 µM | 250 µM (≈ 96.6 µg/mL) | < 4.40 | < 4.40 | < 4.40 | MIC95 [21]: > 500 µM; MIC95 [22]: > 500 µM; MIC95 [23]: > 500 µM; MIC95 [24]: 500 µM (≈ 193 µg/mL); pIC50 [25]: < 4.40; pIC50 [26]: < 4.40; MIC95 [27]: > 500 µM; MIC95 [28]: 500 µM (≈ 193 µg/mL)
O=C1OCC(c2ccc(C(F)(F)F)cc2)=C1c1ccc(Br)cc1 | > 500 µM | < 4.40 | 4.94 | > 500 µM | > 500 µM | > 500 µM | 125 µM (≈ 47.9 µg/mL) | < 4.40 | 62.5 µM (≈ 23.9 µg/mL) | 62.5 µM (≈ 23.9 µg/mL) | < 4.40 | > 500 µM | < 4.40 | < 4.40 | < 4.40 | > 500 µM | 125 µM (≈ 47.9 µg/mL) | < 4.40 | 5.20 | < 4.40 | MIC95 [21]: > 500 µM; MIC95 [22]: > 500 µM; MIC95 [23]: > 500 µM; MIC95 [24]: 62.5 µM (≈ 23.9 µg/mL); pIC50 [25]: < 4.40; pIC50 [26]: 4.78; MIC95 [27]: > 500 µM; MIC95 [28]: 62.5 µM (≈ 23.9 µg/mL)
COc1ccc(C2=C(c3c(Cl)cccc3Cl)C(=O)OC2)cc1 | > 500 µM | 4.79 | < 4.40 | > 500 µM | > 500 µM | > 500 µM | 125 µM (≈ 41.9 µg/mL) | < 4.40 | 125 µM (≈ 41.9 µg/mL) | 62.5 µM (≈ 20.9 µg/mL) | < 4.40 | > 500 µM | 4.84 | 4.90 | < 4.40 | > 500 µM | 250 µM (≈ 83.8 µg/mL) | < 4.40 | < 4.40 | 4.82 | MIC95 [21]: > 500 µM; MIC95 [22]: > 500 µM; MIC95 [23]: > 500 µM; MIC95 [24]: > 500 µM; pIC50 [25]: < 4.40; pIC50 [26]: < 4.40; MIC95 [27]: > 500 µM; MIC95 [28]: > 500 µM
